MDM2 E3 inh: blocks human Mdm2 ubiquitin ligase activity | cell-based MDM2 ubiquitination luciferase reporter, 2 h; 0 = plate control, 100 = twice control, blank-subtracted | hit rate 0.11% among 210,000 | signal enhancement, % at 5 µM | AID 1230;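 active means signal enhancement of 30% or more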;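 further: luminescence tracks abundance of the self-degrading MDM2-luciferase fusion protein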
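system = mammalian cells stably expressing self-ubiquitinating, self-degrading MDM2 E3–luciferase fusion | quantity = 2000 cells per well seeded | incubation = 4 h cell settling then 2 h compound exposure, 37 °C | signal = SteadyLite luminescence, 15 min reagent step | benchmarks = plate control and blank wells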
PKD1 inh: PKD1 (human) kinase inhibition. Q15139. PKD1 kinase fluorescence polarization assay. inhibition, % (test concentration not listed). hit rate 0.056% among 200,000. AID 797; in the data active means inhibition above about 50%
Cl transport mod: modulators of human KCC2 chloride dependent transport; Q9H2X9; KCC2 cells, thallium flux FluoZin-2 fluorescence; B-score of Tl+ flux slope (higher = more flux/activation; lower = inhibition) at 10 µM; hit rate 2.2% among 190,000;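 active means thallium flux slope and its plate-corrected score both differing from the plate sample mean at a set confidence after two filtering rounds, in either direction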;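 further: slope of fluorescence scaled to starting intensity during 10 to 20 s after thallium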
p97 ATPase inh: blocks human p97 ATPase activity; recombinant p97 ATPase, Kinase-Glo ATP luminescence, 3 h; hit rate 0.42% among 220,000; P55072; inhibition, % at 8 µM; in the data active means inhibition above about 15%;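 further: 0% = DMSO vehicle and 100% = wells lacking enzyme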
ROMK mod: human ROMK K+ channel modulation, primary screen | P48048 | Tet-inducible ROMK, thallium flux fluorescence; actives lie on both sides | B-score at 10 µM | hit rate 2% among 130,000;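 active means signal ratio slope over the read window, or its plate-corrected B-score, at least 3 SD from the plate mean, either direction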;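 further: B-score of the F/F0 ratio slope over 7 to 12 s after thallium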
Redox H2O2 prof: compounds producing H2O2 with reducing agent – biochemical, NIH compound library profiling, artefact control for MLSCN library redox annotation, primary screen. DTT-dependent redox cycling H2O2, phenol red/HRP absorbance; 100% = 100 µM peroxide control, 0% = buffer. AID 878. activation, % at 10 µM. hit rate 0.03% among 200,000;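 active means activation of at least 50% relative to the plate's high and low controls in the primary single-dose screen; inactive means activation below 50%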;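 further: compound incubated with DTT at 0.8 mM final as the reducing agent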
ROMK retest: retested hit modulating human ROMK potassium channel | shares compounds with ROMK mod | ROMK thallium flux, fluorescence ratio; stronger effect = lower value | normalized thallium flux (F/F0 slope) at 10 µM | hit rate 54% among 3,000 | AID 1917;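 active means Flux at 10 µM at least 3 SD below or above vehicle control mean in one or both replicates; inconclusive means no clear call, values can overlap the other calls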
* marks the source's active call; other numbers are inactive results; u = inconclusive; x = no result shown. Compounds with a hit are over-represented: about 3.4% of the library has one in this group of screens.

SMILES | MDM2 E3 inh | PKD1 inh | Cl transport mod | p97 ATPase inh | ROMK mod | Redox H2O2 prof | ROMK retest
CCCCOc1ccc(/C=N/NC(=O)C2CCCNC2=O)cc1 (stereo not given) | -13 | x | 1 | 3 | x | x | x
CCCCC(=O)Nc1ccc(C(=O)Nc2ccc(OC)cc2[N+](=O)[O-])cc1 | -4 | 6 | -0.39 | 2 | x | 1 | 0.035*
CN(C(=O)CSc1nnc(-c2ccncc2)n1C)C1CCS(=O)(=O)C1 (stereo not given) | 5 | 0 | -0.28 | 3 | 3.1* | 0 | 0.076
COc1ccc(C2CC(C)(c3ccc(OC)cc3)Nc3ccccc3N2)cc1 (stereo not given) | -9 | x | 0.93 | 7 | x | x | 0.087
Cc1nn(C(C)C(=O)NCc2ccco2)c(C)c1[N+](=O)[O-] (stereo not given) | -13 | 3 | -0.14 | 4 | x | 0 | 0.071
COc1ccc(C(=O)n2nc(C)cc2Nc2ccccc2)cc1 | -18 | 3 | -0.3 | 0 | 1.8* | 0 | u
COc1ccc(C(=O)c2cc([N+](=O)[O-])ccc2N2CCOCC2)cc1 | 1 | -7 | -0.33 | 5 | 5.6* | 0 | 0.091
CCN(CC)S(=O)(=O)c1ccc(Cl)c(NC(=O)COC(=O)c2ccc(O)cc2)c1 | -20 | -6 | -0.97 | 5 | -1.8 | 0 | 0.074
Cc1cnc(C(=O)OCC(=O)N2c3ccccc3CC2C)cn1 (stereo not given) | -6 | -3 | x | 3 | 0.00084 | 0 | x
CCc1nnc(NC(=O)CSc2nc3cc4c(cc3cc2C)OCCO4)s1 | -26 | 2 | -0.51 | -1 | x | -4 | x
O=C1/C(=C/c2ccc(N3CCOCC3)o2)SC(=Nc2ccccc2)N1CCc1c[nH]c2ccccc12 | 19 | -1 | -1.6 | 4 | x | -3 | 0.059*
Cc1nn(C)c(Oc2ccc(Cl)cc2)c1C(=O)O | -18 | 0 | x | 4 | x | 2 | x
CCCCn1c(SCC(=O)NC(C)(C)C)nnc1-c1ccco1 | -14 | -2 | 0.77 | -1 | 0.23 | 0 | x
O=C(C[n+]1ccc2ccccc2c1)Nc1cc(C(F)(F)F)ccc1Cl | -13 | 3 | 0.7 | -1 | -1.5 | 0 | x
COc1cc(CNc2ccc(C)c(C)c2)cc(OC)c1OC | -9 | -5 | -0.016 | 1 | 3.4* | 0 | 0.093
COc1ccc(NC(=O)/C(C#N)=C/c2ccc(Sc3nncn3C)c([N+](=O)[O-])c2)cc1 | -3 | -1 | x | 2 | -6.5* | 0 | 0.036*
O=C(O)CCC(=O)Nc1ccc(N2CCCCCC2)cc1 | -4 | 5 | 0.18 | 4 | 5.1* | 0 | 0.075
Oc1ccc(Nc2nc(NCC3CCCO3)c3ccccc3n2)cc1 (stereo not given) | -16 | -1 | -2 | 7 | -5.5* | 2 | 0.055*
Cc1ccc(C(=O)N/C(=C\c2ccc(-c3ccc(Br)cc3)o2)C(=O)NCCCN(C)C)cc1 | -17 | -2 | 1.3 | -5 | -3.7* | -2 | 0.048*
Clc1cccc2c1Sc1ccccc1CC2N1CCNCC1 (stereo not given) | -3 | 13 | 2 | -4 | -3.1* | -1 | 0.051*
NNC(=O)c1csc(-c2ncc(C(F)(F)F)cc2Cl)n1 | -15 | x | -0.024 | -6 | x | x | x
CC(=O)c1ccc(N/N=C(/C(N)=O)C2=NC(C)(C)Cc3ccccc32)cc1 | -12 | 1 | -0.51 | 2 | -5.4* | 0 | 0.049*
CC(C)OCCCNC(=O)C(NC(=O)c1ccc(Cl)cc1)C(C)C (stereo not given) | -6 | -2 | 0.4 | -1 | -0.61 | 0 | x
CC(C)N(c1ccccc1)c1ccc(NC(=O)COC(=O)CCN2C(=O)c3cccc([N+](=O)[O-])c3C2=O)cc1 | -4 | -10 | -1.8 | 2 | -0.45 | 0 | x
O=C(COC(=O)Cc1ccc(Cl)cc1)Nc1cc(S(=O)(=O)N2CCOCC2)ccc1N1CCCC1 | 2 | -7 | -0.46 | -4 | -4.3* | 0 | 0.061*
Cc1csc(SCC(=O)Nc2cccc3nsnc23)n1 | 3 | 2 | 0.05 | -5 | x | 2 | x
CCn1c(=O)n(CCOC)c(=O)c2c3c(sc21)CCCC3 | -13 | 2 | -1.7 | -5 | -0.53 | 0 | x
COCc1c(C(=O)Nc2ccc(Cl)cc2F)oc2ccccc12 | -6 | -9 | -0.084 | -2 | 0.14 | 0 | x

High-throughput results: PubChem BioAssay, several laboratories
